This is an account of results in the EternaBench riboswitch data.

For this data set, the system named is MS2 coat protein. Description: apparent Kd, MS2 coat protein; higher = weaker binding; RNA-MaP array; FMN 200 µM where present. The procedure, abridged:
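Binding was read on Illumina sequencing-chip clusters where stalled E. coli RNA polymerase had transcribed each design. A titration of SNAP-549-labelled MS2 coat protein began at 0.7 or 1.5 nM and doubled to 3 µM, once without ligand and once with constant ligand, in 100 mM Tris-HCl pH 7.5, 80 mM KCl, 4 mM MgCl2, BSA, DTT, yeast tRNA and Tween-20. The apparent Kd is the median of filtered per-cluster binding-curve fits, based on green signal normalised to red-channel RNA signal and control-cluster median Fmax.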

The mark [1] stands for this setting: designed as: OFF switch for flavin mononucleotide, no ligand.
Where [2] appears, read: ligand present: flavin mononucleotide, designed as: OFF switch for flavin mononucleotide.
The mark [3] stands for this setting: designed as: ON switch for flavin mononucleotide, no ligand.
Where [4] appears, read: ligand present: flavin mononucleotide, designed as: ON switch for flavin mononucleotide.

As usually defined, the apparent Kd is the concentration giving half-maximal binding under the conditions of the assay.

With “GGUGCGUUUGUGAGGAUAUGCUGGUCCUUGGUUCGGCAGAAGGCACAUGAGGAUCACCCAUGUGGUGUCGUGCC”, the “apparent Kd” value was determined as 35.1 nM under setting [1] and 77.5 nM under setting [2].

For “AGGAAGUGAGGAUAUGCAGUGGCUUGUAGACGCAAGCACUUGUAGAAGGCACAUGAGGAUCACCCAUGUUUAAA”, the “apparent Kd” value was found to be 30.8 nM under setting [1] and 37.3 nM under setting [2].

With “AAGCACAGAGGAUAUACAAUCCUCAGUGGGUCUGGCGAGCCACAUGAGGAUCACCCAUGUAGAAGGCUGGGCUC”, the “apparent Kd” value under setting [1] is 11.8 nM and the “apparent Kd” value under setting [2] came out at 14.6 nM.

As to “GGAUAGGACAGAGGAUAUACGAGCUAGAGAUACUAGCAAAAUUUCCUCACAUGAGGAUCACCCAUGUAGAAGGCUGUCCUAUCG”, the “apparent Kd” value by setting is: under setting [1], 17.5 nM; under setting [2], 536 nM.

“UGUUGUAUUACAGGAUAUCUAUUAUUUGUAUUUAGAGAAGGGUAUUCACAUGAGGAUCACCCAUGUAUAUACGAGGAAGUUGUG”: the “apparent Kd” value is 61.3 nM under setting [3] and 58.6 nM under setting [4].

Turning to “CUAAAAGUCGAGGAUAUGCACCGGCUUUUUGACGCAGAAGGCGACACAUGAGGAUCACCCAUGUCGGUACGCGA”, the “apparent Kd” value by setting is: under setting [1], 12.2 nM; under setting [2], 13 nM.

For “AAAUCGGCAGGAUAUACAUGAGGAUCACCCAUGUAAAUUUUUCGUUUAACUUGAAUGUGUAGAAGGGCCAUAAA”, the “apparent Kd” value was 25.6 nM under setting [1] and 27.1 nM under setting [2].

Turning to “AGACCGCUACGCCGGUUUCACGCACAGGAUAUGCGGUUACAUGAGGAUCACCCAUGUGGCCAUGUGUAGAAGGGUGGUUCGUGC”, the “apparent Kd” value runs as follows: under setting [3], 37 nM; under setting [4], 30.1 nM.

As for “CGGGUCUGAGGAUAUCCAUCUUCAUACAUGAGGAUCACCCAUGUUUACCUUUGGGUUUUUGGAGAAGGCAGUUUUC”, the “apparent Kd” value came to 43.5 nM under setting [1] and 74.6 nM under setting [2].

For “GCUUGUAGAGGAUAUACAAGGGCCCAAGCGGCGAGAGCCGCACAUGAGGAUCACCCAUGUAGAAGGCUACUAUA”, the “apparent Kd” value reads like this: under setting [1], 192 nM; under setting [2], 499 nM.

For the sequence “UGUCGGAGCAGAGGAUAUAACAUGAGGAUCACCCAUGUAAUAAGAUCAAGCUGGAAACAGCAAUGUUAGAAGGCUGCUCCGACA”, the “apparent Kd” value worked out at 219 nM under setting [1] and 1010 nM under setting [2].

With “UUGGACGUCGUAGGAUAUGUAGGAUAUUCCUACAUGAGGAUCACCCAUGUUGACAUGGAAGAAGGACAGAAGGACGAUAUCCAU”, the “apparent Kd” value came to 289 nM under setting [3] and 5.01 nM under setting [4].

Turning to “CUGAGCUGAGGAUAUACAUGAGGAUCACCCAUGUUUUGUAGUUAGUGAAGAAGUAGUUGUAGAAGGCAGUUCGG”, the “apparent Kd” value runs as follows: under setting [1], 51.3 nM; under setting [2], 255 nM.

For the sequence “UUUUUUUACUAGGAUAUCGCCGCCGAAAGGCGGCGAGAAGGAGUAACAUGAGGAUCACCCAUGUGUCCUUUUUU”, the “apparent Kd” value came out at 21.9 nM under setting [1] and 74.2 nM under setting [2].

As for “AAGUCUGGACGAGGAUAUCAGUUGUAUCUGGCGUCAACAUGAGGAUCACCCAUGUUGCAAUAGGGUGAGAAGGCGUUUGGGCAA”, the “apparent Kd” value runs as follows: under setting [3], 41.6 nM; under setting [4], 19.1 nM.

Take “AUCAGCUCGUCAGGAUAUACGUCACUGCGUCAGCAGGGUGGUAAGAUCACAUGAGGAUCACCCAUGUAGAAGGGACGAGCUGAU”: the “apparent Kd” value under setting [1] came out at 23 nM and the “apparent Kd” value under setting [2] was 404 nM.

Take “CCAUGCGGAAUAGGAUAUUCAUUCAUGAGGAUAGAAGAAGGGUUACAUGAGGAUCACCCAUGUAUACACAUGAGGAUCCCUUAC”: the “apparent Kd” value by setting is: under setting [1], 162 nM; under setting [2], 180 nM.

Regarding “CGCCGCACCAGCCGGCGGCAGGGUCAGGAUAUACAUGAGGAUCACCCAUGUGAACGGUGCCCAAUGUAGAAGGGACGAAGAGAC”, the “apparent Kd” value reads like this: under setting [1], 20.5 nM; under setting [2], 32.6 nM.

“GGGCUGUCAGGAUAUGGGCUCGGGCUCGAAAGGGCUCGGGCUCAGAAGGGACAUGAGGAUCACCCAUGUGGCUC”: the “apparent Kd” value was determined as 43.8 nM under setting [1] and 58 nM under setting [2].

As to “GCGUAACAUGAGGAUCACCCAUGUACCCGAGAAUUCGGGUCUAGAAGGGUGACCGGUCGUUUGGCACAGGAUAUAGACGUUGUG”, the “apparent Kd” value under setting [3] worked out at 30.7 nM and the “apparent Kd” value under setting [4] is 11.3 nM.

On to “CAUAACGGCUGAGGAUAUUGAAUGUGCGUGGACAUGAGGAUCACCCAUGUUCAAGAAGGCAGCAAUUUACUUGGAUCUAUCCGC”, for which the “apparent Kd” value stood at 66.2 nM under setting [1] and 217 nM under setting [2].

On to “GGUCGUCCCAUUAACAUGAGGAUCACCCAUGUCAAAAGACAUGAGGAUAUGGUACCUAAUUGGUACCAGAAGGCAUGGACGACC”, for which the “apparent Kd” value came to 1210 nM under setting [3] and 115 nM under setting [4].

On to “CUUAGGUGAGGAUAUUAGUAGUAAAUGAAUAAAAUUAUUACUGAGAAGGCACAUGAGGAUCACCCAUGUUCCUC”, for which the “apparent Kd” value reads like this: under setting [1], 35.8 nM; under setting [2], 444 nM.

In the case of “CAGUACUGAGGAUAUACAUGAGGAUCACCCAUGUGUUCCAGCUAGGAGACUAGCAAAAGUAGAAGGCAGUACUG”, the “apparent Kd” value is, setting by setting: under setting [1], 27 nM; under setting [2], 345 nM.

“UUUUACUAGUAAGGAUAUACUAGCGAUUAGCUUGUAGAAGGUGCAGUCUUAUGUAUAACAUGUUAACAUGAGGAUCACCCAUGU”: the “apparent Kd” value is, setting by setting: under setting [3], 125 nM; under setting [4], 37.6 nM.

In the case of “GUUGUUUCUGAGGAUAUUAUUUUAUUCGAUUGAUAAGAAGGCAGUACAUGAGGAUCACCCAUGUGGGUAGUUUG”, the “apparent Kd” value reads like this: under setting [1], 94.2 nM; under setting [2], 172 nM.

In the case of “AGUACUACAGGAUAUACAUGAGUGAUACUCAUAUACCUUCUACAUGAGGAUCACCCAUGUAGAAGGGUAGUACA”, the “apparent Kd” value is 15.3 nM under setting [1] and 12.5 nM under setting [2].

Turning to “AUACUCAUGUAAGGAUAUGCAGCCGAAACGGCUGCAGAAGGUACUAUAAUACAUGAGGAUCACCCAUGUCGAAAUAAAAUAGUU”, the “apparent Kd” value reads like this: under setting [3], 201 nM; under setting [4], 47.9 nM.

For the sequence “AUGCUUUUUGUAGGAUAUACAUUUUGUACGUAUGUAGAAGGACAUGAGGAUCACCCAUGUAAAUAAAUAUUAAAUAUCAUACUU”, the “apparent Kd” value runs as follows: under setting [1], 54.6 nM; under setting [2], 39.6 nM.

With “UUAUUUAGUGUGAGGAUAUGCUGGUCCUUGGAUCAGCAGAAGGCACAUGAGGAUCACCCAUGUAAUAUAUUAAU”, the “apparent Kd” value came to 91 nM under setting [1] and 305 nM under setting [2].

Consider “GCCGCAGGAACAGGAUAUGUGGGCAUAAAAUUAUACCAGGCCCACAUGAGGAUCACCCAUGUGACACAGAAGGGUUCCUAAAUA”, for which the “apparent Kd” value worked out at 619 nM under setting [3] and 29.8 nM under setting [4].

For the sequence “AAAACAUGAGGAUCACCCAUGUAAUGAUCGGUUGAUGAAAGUGAGGAUAUACAAAAUUUUAUGGAGUAGAAGGCACUGGGUUCA”, the “apparent Kd” value reads like this: under setting [3], 31.4 nM; under setting [4], 31.9 nM.

Turning to “AGCGAGAUAGGCGAGGAUAUGCUUUUUUGCACAUGAGGAUCACCCAUGUCUUUGUUUUUUGUUUUGCAGAAGGCGCAUUCUCUUU”, the “apparent Kd” value by setting is: under setting [3], 18.9 nM; under setting [4], 41.2 nM.

Take “GGACGUCAGAUUAACAUGAGGAUCACCCAUGUCUUUUGACAUGAGGAUAUGCAUCCUAAUUGGAUGCAGAAGGCAUGGACGUCC”: the “apparent Kd” value under setting [3] worked out at 1020 nM and the “apparent Kd” value under setting [4] was found to be 84 nM.

As for “CGCAACAUACAGAAGGAGUAAAUUAGAAGUGUACUAGGAUAUGUUUACAUGAGGAUCACCCAUGUCGAUUGGGUUUUAGUUGCG”, the “apparent Kd” value reads like this: under setting [1], 489 nM; under setting [2], 251 nM.

For “CCUGAGUCAGGAUAUUGUACCGGCCUGAAGCCAAGCCGACCCAAGAAGGGACAUGAGGAUCACCCAUGUGAAAA”, the “apparent Kd” value is, setting by setting: under setting [1], 21.3 nM; under setting [2], 22.9 nM.

“CAUAUACAUGAGGAUCACCCAUGUUAGGAUAUGUUUUAACCGCGCGCAGGGUUAGUUGGCAGAAGGGAUCUGGG”: the “apparent Kd” value by setting is: under setting [1], 31.4 nM; under setting [2], 39 nM.

Turning to “UCCGCUAUCUAGAAGGAUAUGCGUAUAUAAACAUGAGGAUCACCCAUGUACCGGCGAAAACCGGUGCAGAAGGUUUAGCUAGUGA”, the “apparent Kd” value by setting is: under setting [3], 431 nM; under setting [4], 65.7 nM.

On to “UAAAAUAGUGUGAGGAUAUGCUGGUCCUUGGAUCAGCAGAAGGCACAUGAGGAUCACCCAUGUAGUUAAUUUUA”, for which the “apparent Kd” value reads like this: under setting [1], 40.5 nM; under setting [2], 218 nM.

As to “GUAUGAGCGAUAGGAUAUACUGAGAUUGAAUGGGUAGAAGGAUCACUUGUGAGGAAGACAUGAGGAUCACCCAUGUCACGGGCC”, the “apparent Kd” value is, setting by setting: under setting [3], 92.8 nM; under setting [4], 119 nM.

As to “AUCCUACAUGAGGAUCACCCAUGUCAGGAUAUCCAAGAAAUGUGGCCGUAUCGGCCACGGAGAAGGGACGGGUG”, the “apparent Kd” value turned out to be 40 nM under setting [1] and 60.8 nM under setting [2].

Consider “GGUGCGUUUGUGAGGAUAUGCUGGUCCUUGGAUCAGCAGAAGGCACAUGAGGAUCACCCAUGUGGUGUCCGUCC”, for which the “apparent Kd” value came to 222 nM under setting [1] and 117 nM under setting [2].

For “GAAAAGAAAGGAUAUACAGGGAAAUGAACCGCACGUAAACCACAUGAGGAUCACCCAUGUAGAAGGUUCAGUGC”, the “apparent Kd” value by setting is: under setting [1], 10.7 nM; under setting [2], 14.4 nM.

On to “AAGAAACAUGAGGAUCACCCAUGUCAGGAUAUCUCGAAAAGCAUAGAAAUAUGCGAAGAGAGAAGGGACAAGAA”, for which the “apparent Kd” value by setting is: under setting [1], 65 nM; under setting [2], 57 nM.

In the case of “GGCGGAGACGUUAACAUGAGGAUCACCCAUGUCGAAGGAGAUGAGGAUAUCGCACACGAUGUGUGUGAGAAGGCAUGGUCUGCC”, the “apparent Kd” value was 67.4 nM under setting [3] and 15.4 nM under setting [4].

Consider “ACUUAUGAAGGAUAUACUAGCGACAUGCACUCAACACGCGCACAUGAGGAUCACCCAUGUAGAAGGUCAAACAU”, for which the “apparent Kd” value turned out to be 25.8 nM under setting [1] and 23.1 nM under setting [2].

For “CUGCUUCCCAGUUUGGUUAUUUAUACAGAAGGCCAUUCACAUGAGGAUCACCCAUGUCAAGUAAUGGAGGAUAUGUUAUUGUCG”, the “apparent Kd” value worked out at 6.64 nM under setting [3] and 4.65 nM under setting [4].

“CUGCGGUAGGAGAAGGACGGCGGGUUCUUUUCAUACAUGAGGAUCACCCAUGUAGGAUAUCCUACCUCAGGCGGCCUACUACAG”: the “apparent Kd” value runs as follows: under setting [1], 7.68 nM; under setting [2], 10.9 nM.
